According to ChEMBL document CHEMBL1148053, “(+)-(S)-dihydroaeruginoic acid, an inhibitor of Septoria tritici and other phytopathogenic fungi and bacteria, produced by Pseudomonas fluorescens” (1994):

Assays:
Staphylococcus [1] = experiment: Antibacterial activity against Staphylococcus albus Sal1091-4 at 200 ug/disk by paper disk agar diffusion method; assay type: functional; conditions: read-out: IZ
Method in brief: (§1)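 Paper-disc agar-diffusion assay on Luria agar (tryptone, yeast extract, NaCl, agar), the medium used for maintaining and testing the bacteria. The compound was dissolved in Me₂CO and absorbed onto 6-mm paper discs at the stated amount per disc. Three separately weighed solutions were used, with three discs each, giving nine measurements per organism.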

Fusarium oxysporum [2] = experiment: Antifungal activity against Fusarium oxysporum Fo0593-22 assessed as colony reduction at 100 ug/disk after 2 to 6 days by paper disk agar diffusion method relative to control; assay type: functional; design: scale not given: the % may be the effect or the level left
Method in brief: (§2)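 Tested on one-fourth-strength potato dextrose agar. A 5-mm mycelial agar plug from the colony edge was placed at the dish centre. A 6-mm disc with the compound in Me₂CO and an Me₂CO-only control disc were set on opposite sides, each 30 mm from the plug. After 2-6 days, colony radii were measured along the line joining the discs. Values are the mean of nine (3 weighings × 3 discs), analysed by two-way ANOVA.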

Athelia rolfsii [3] = experiment: Antifungal activity against Sclerotium rolfsii RG-1984 assessed as colony reduction at 200 ug/disk after 2 to 6 days by paper disk agar diffusion method relative to control; assay type: functional, Agroathelia rolfsii; design: scale not given: the % may be the effect or the level left
Method in brief: (§3)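 Paper-disc agar-diffusion on one-fourth-strength PDA. Mycelial agar plug (5 mm) from culture edge placed at plate centre; 6-mm disc loaded with compound in Me2CO and Me2CO-only control disc set on opposite sides, each 30 mm from plug. After 2-6 days (per growth rate), colony radii measured along line joining disc centres. Three separate weighings × three discs (nine) per organism; two-way ANOVA.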

Globisporangium ultimum [4] = experiment: Antifungal activity against Pythium ultimum RG-5601 assessed as colony reduction at 100 ug/disk after 2 to 6 days by paper disk agar diffusion method relative to control; assay type: functional; design: scale not given: the % may be the effect or the level left; method in brief: as §3
Pseudomonas fluorescens [5] = experiment: Antibacterial activity against Pseudomonas fluorescens PFM2 at 200 ug/disk by paper disk agar diffusion method; assay type: functional; conditions: read-out: IZ; method in brief: as §1
Zymoseptoria tritici [6] = experiment: Antifungal activity against Septoria tritici ISR-SE93 assessed as diameter of zone of inhibition at 100 ug/disk after 2 to 6 days by paper disk agar diffusion method; conditions: read-out: IZ
Rhizoctonia solani [7] = experiment: Antifungal activity against Rhizoctonia solani DL5588 assessed as colony reduction at 100 ug/disk after 2 to 6 days by paper disk agar diffusion method relative to control; assay type: functional; design: scale not given: the % may be the effect or the level left; method in brief: as §2
Staphylococcus [8] = experiment: Antibacterial activity against Staphylococcus albus Sal1091-4 at 100 ug/disk by paper disk agar diffusion method; assay type: functional; conditions: read-out: IZ; method in brief: as §1
[9] = test system: Colletotrichum gloeosporioides; experiment: Antifungal activity against Colletotrichum gloeosporioides DL5605 assessed as colony reduction at 100 ug/disk after 2 to 6 days by paper disk agar diffusion method relative to control; assay type: functional; design: scale not given: the % may be the effect or the level left; method in brief: as §2
Bacillus subtilis [10] = experiment: Antibacterial activity against Bacillus subtilis Bs1091 at 200 ug/disk by paper disk agar diffusion method; assay type: functional; conditions: read-out: IZ; method in brief: as §1
Botrytis cinerea [11] = experiment: Antifungal activity against Botrytis cinerea DL6050 assessed as colony reduction at 200 ug/disk after 2 to 6 days by paper disk agar diffusion method relative to control; assay type: functional; design: scale not given: the % may be the effect or the level left; method in brief: as §2
Pantoea agglomerans [12] = experiment: Antibacterial activity against Erwinia herbicola SM-824 at 200 ug/disk by paper disk agar diffusion method; assay type: functional; conditions: read-out: IZ; method in brief: as §1
Pseudomonas fluorescens [13] = experiment: Antibacterial activity against Pseudomonas fluorescens PFM2 at 100 ug/disk by paper disk agar diffusion method; assay type: functional; conditions: read-out: IZ; method in brief: as §1
[14] = test system: Colletotrichum gloeosporioides; experiment: Antifungal activity against Colletotrichum gloeosporioides DL5605 assessed as colony reduction at 200 ug/disk after 2 to 6 days by paper disk agar diffusion method relative to control; assay type: functional; design: scale not given: the % may be the effect or the level left; method in brief: as §2
Botrytis cinerea [15] = experiment: Antifungal activity against Botrytis cinerea DL6050 assessed as colony reduction at 100 ug/disk after 2 to 6 days by paper disk agar diffusion method relative to control; assay type: functional; design: scale not given: the % may be the effect or the level left; method in brief: as §2
Fusarium oxysporum [16] = experiment: Antifungal activity against Fusarium oxysporum Fo0593-22 assessed as colony reduction at 200 ug/disk after 2 to 6 days by paper disk agar diffusion method relative to control; assay type: functional; design: scale not given: the % may be the effect or the level left; method in brief: as §2
Globisporangium ultimum [17] = experiment: Antifungal activity against Pythium ultimum RG-5601 assessed as colony reduction at 200 ug/disk after 2 to 6 days by paper disk agar diffusion method relative to control; assay type: functional; design: scale not given: the % may be the effect or the level left; method in brief: as §3
Athelia rolfsii [18] = experiment: Antifungal activity against Sclerotium rolfsii RG-1984 assessed as colony reduction at 100 ug/disk after 2 to 6 days by paper disk agar diffusion method relative to control; assay type: functional, Agroathelia rolfsii; design: scale not given: the % may be the effect or the level left; method in brief: as §3
Rhizoctonia solani [19] = experiment: Antifungal activity against Rhizoctonia solani DL5588 assessed as colony reduction at 200 ug/disk after 2 to 6 days by paper disk agar diffusion method relative to control; assay type: functional; design: scale not given: the % may be the effect or the level left; method in brief: as §2
Pantoea agglomerans [20] = experiment: Antibacterial activity against Erwinia herbicola SM-824 at 100 ug/disk by paper disk agar diffusion method; assay type: functional; conditions: read-out: IZ; method in brief: as §1
Bacillus subtilis [21] = experiment: Antibacterial activity against Bacillus subtilis Bs1091 at 100 ug/disk by paper disk agar diffusion method; assay type: functional; conditions: read-out: IZ; method in brief: as §1
Zymoseptoria tritici [22] = experiment: Antifungal activity against Septoria tritici ISR-SE93 assessed as diameter of zone of inhibition at 200 ug/disk after 2 to 6 days by paper disk agar diffusion method; conditions: read-out: IZ

Compound | zone of inhibition at 200 µg/disc (Staphylococcus [1]) [mm] | Activity (Fusarium oxysporum [2]) [%] | Activity (Athelia rolfsii [3]) [%] | Activity (Globisporangium ultimum [4]) [%] | zone of inhibition at 200 µg/disc (Pseudomonas fluorescens [5]) [mm] | zone of inhibition at 100 µg/disc (Zymoseptoria tritici [6]) [mm] | Activity (Rhizoctonia solani [7]) [%] | zone of inhibition at 100 µg/disc (Staphylococcus [8]) [mm] | Activity [9] [%] | zone of inhibition at 200 µg/disc (Bacillus subtilis [10]) [mm] | Activity (Botrytis cinerea [11]) [%] | zone of inhibition at 200 µg/disc (Pantoea agglomerans [12]) [mm] | zone of inhibition at 100 µg/disc (Pseudomonas fluorescens [13]) [mm] | Activity [14] [%] | Activity (Botrytis cinerea [15]) [%] | Activity (Fusarium oxysporum [16]) [%] | Activity (Globisporangium ultimum [17]) [%] | Activity (Athelia rolfsii [18]) [%] | Activity (Rhizoctonia solani [19]) [%] | zone of inhibition at 100 µg/disc (Pantoea agglomerans [20]) [mm] | other results
O=C(O)[C@H]1CSC(c2ccccc2O)=N1 | 26.2 | 8 | 53 | 22 | 0 | 0 | 1 | 20.2 | 8 | 13.3 | 43 | 8.7 | 0 | 10 | 27 | 15 | 43 | 32 | 5 | 6.7 | zone of inhibition at 100 µg/disc (Bacillus subtilis [21]): 10.8 mm; zone of inhibition at 200 µg/disc (Zymoseptoria tritici [22]): 13 mm
O=C(O)[C@@H]1CSC(c2ccccc2O)=N1 | 28.2 | 5 | 52 | 12 | 0 | 0 | 6 | 22 | 8 | 19.7 | 46 | 10.4 | 0 | 9 | 36 | 11 | 33 | 32 | 17 | 8.2 | zone of inhibition at 100 µg/disc (Bacillus subtilis [21]): 14.9 mm; zone of inhibition at 200 µg/disc (Zymoseptoria tritici [22]): 13 mm
